Legend:
Type in all cases: functional
Details in all cases: read-out: DIZ
[1] = tested on: Bacillus subtilis; assay: Antimicrobial activity against Bacillus subtilis ATCC 6633 at 2 mM after overnight incubation by agar diffusion method
How it was run: (§1)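 Agar diffusion: 9 mm wells cut in Standard I Nutrient Agar or Mueller Hinton II agar, each loaded with 50 µl of a 2.0 mM compound solution in 1:9 DMSO:MeOH. Ciprofloxacin was run as control at 5 µg/mL in H2O. Plates were incubated at 37 °C for 24 h, and the inhibition zone diameter was read in mm. Zones were flagged as partially clear, unclear with colonies, or faint.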

[2] = tested on: Micrococcus luteus; assay: Antimicrobial activity against Micrococcus luteus ATCC 10240 at 2 mM after overnight incubation by agar diffusion method; how it was run: as §1
[3] = tested on: Staphylococcus aureus; assay: Antimicrobial activity against wild type Staphylococcus aureus SG 511 at 2 mM after overnight incubation by agar diffusion method; how it was run: as §1
[4] = tested on: Enterococcus faecalis; assay: Antimicrobial activity against Enterococcus faecalis ATCC 49532 at 2 mM after overnight incubation by agar diffusion method; how it was run: as §1
[5] = tested on: Pseudomonas aeruginosa; assay: Antimicrobial activity against wild type Pseudomonas aeruginosa K799 at 2 mM after overnight incubation by agar diffusion method; how it was run: as §1
[6] = tested on: Pseudomonas aeruginosa; assay: Antimicrobial activity against Pseudomonas aeruginosa K799/61 mutant at 2 mM after overnight incubation by agar diffusion method
How it was run: (§2)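 Agar well diffusion: 50 µl of a 2.0 mM solution in 1:9 DMSO:MeOH placed in 9 mm wells cut in nutrient agar or Mueller Hinton II agar; plates incubated 37 °C for 24 h, then inhibition zone diameter measured in mm. Zones scored as clear, partially clear, unclear (many colonies inside) or faint. Ciprofloxacin positive control at 5 µg/mL in water.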

[7] = tested on: Escherichia coli; assay: Antimicrobial activity against Escherichia coli ATCC 25922 at 2 mM after overnight incubation by agar diffusion method; how it was run: as §1
[8] = tested on: Mycolicibacterium vaccae; assay: Antimicrobial activity against Mycobacterium vaccae IMET 10670 at 2 mM after overnight incubation by agar diffusion method; how it was run: as §1
[9] = tested on: Staphylococcus aureus; assay: Antimicrobial activity against methicillin-resistant Staphylococcus aureus 143/93 at 2 mM after overnight incubation by agar diffusion method; how it was run: as §2
[10] = tested on: Enterococcus faecalis; assay: Antimicrobial activity against vancomycin-resistant Enterococcus faecalis 1528 at 2 mM after overnight incubation by agar diffusion method; how it was run: as §2
[11] = tested on: Escherichia coli; assay: Antimicrobial activity against Escherichia coli X580 at 2 mM after overnight incubation by agar diffusion method

Compound | zone of inhibition at 2000 µM [1] | zone of inhibition at 2000 µM [2] | zone of inhibition at 2000 µM [3] | zone of inhibition at 2000 µM [4] | zone of inhibition at 2000 µM [5] | zone of inhibition at 2000 µM [6] | zone of inhibition at 2000 µM [7] | zone of inhibition at 2000 µM [8] | zone of inhibition at 2000 µM [9] | zone of inhibition at 2000 µM [10] | zone of inhibition at 2000 µM [11]
O=C1O[C@@H](CO)CN1c1ccc(N2CCSCC2)c(F)c1 | 26 mm | 41 mm | 24 mm | 21.5 mm | 0 mm | 11 mm | 0 mm | 43 mm |  |  | 
O=C1O[C@@H](COC(=O)N2OC3C=CC2C3)CN1c1ccc(N2CC[S+]([O-])CC2)c(F)c1 (some centres not stated) | 21 mm | 22 mm | 18 mm | 19 mm | 0 mm | 11 mm | 0 mm | 35 mm |  |  | 
O=C(N[C@H]1C=C[C@@H](O)C1)OC[C@H]1CN(c2ccc(N3CCOCC3)c(F)c2)C(=O)O1 | 14 mm |  | 15 mm |  |  | 0 mm |  | 18 mm | 14 mm | 12 mm | 
O=C(N[C@H]1C=C[C@@H](O)C1)OC[C@H]1CN(c2ccc(N3CCSCC3)c(F)c2)C(=O)O1 | 14 mm | 15 mm | 12.5 mm | 12.5 mm | 0 mm | 10 mm | 0 mm | 18 mm |  |  | 
CC(C)(C)OC(=O)N1CCN(c2ccc(N3C[C@H](COC(=O)N[C@H]4C=C[C@@H](O)C4)OC3=O)cc2F)CC1 | 13 mm | 12 mm | 14 mm | 12.5 mm | 0 mm | 10 mm | 0 mm | 12 mm |  |  | 
CC(=O)NC[C@H]1CN(c2ccc(N3CCOCC3)c(F)c2)C(=O)O1 [LINEZOLID] | 31 mm | 38 mm | 27 mm | 25 mm | 0 mm | 10 mm | 0 mm | 42 mm |  |  | 0 mm
CC(C)(C)OC(=O)N1CCN(c2ccc(N3C[C@H](COC(=O)N[C@H]4C=C[C@@H](O)CC4)OC3=O)cc2F)CC1 | 0 mm | 0 mm | 0 mm | 12 mm | 0 mm | 12 mm | 0 mm | 0 mm |  |  | 
O=C(N[C@H]1C=C[C@@H](O)CC1)OC[C@H]1CN(c2ccc(N3CCSCC3)c(F)c2)C(=O)O1 | 12 mm | 14 mm | 0 mm | 12 mm | 0 mm | 10 mm | 0 mm | 0 mm |  |  | 
CC(C)(C)OC(=O)N1CCN(c2ccc(N3C[C@H](COC(=O)N4OC5C=CC4C5)OC3=O)cc2F)CC1 (some centres not stated) | 12 mm | 16 mm | 13 mm | 19 mm | 14 mm | 0 mm | 0 mm | 19 mm | 19 mm | 16 mm | 
CC(C)(C)OC(=O)N1CCN(c2ccc(N3C[C@H](COC(=O)N4OC5C=CC4CC5)OC3=O)cc2F)CC1 (some centres not stated) | 18 mm |  | 16 mm |  |  | 0 mm |  | 13 mm | 14 mm | 12 mm | 
O=C(NO)OC[C@H]1CN(c2ccc(N3CCOCC3)c(F)c2)C(=O)O1 | 23 mm | 37 mm | 18 mm | 22 mm | 0 mm | 0 mm | 12 mm |  |  |  | 0 mm
CC(C)(C)OC(=O)N1CCN(c2ccc(N3C[C@H](COC(=O)NO)OC3=O)cc2F)CC1 | 22 mm | 33 mm | 17 mm | 20 mm | 0 mm | 0 mm | 12 mm |  |  |  | 0 mm
O=C1O[C@@H](CO)CN1c1ccc(N2CCOCC2)c(F)c1 | 26 mm | 38 mm | 23 mm | 21 mm | 0 mm | 11 mm | 0 mm | 43 mm |  |  | 
O=C(O)c1cn(C2CC2)c2cc(N3CCNCC3)c(F)cc2c1=O [CIPROFLOXACIN] | 29.5 mm | 0 mm | 24 mm | 13 mm | 35 mm | 39 mm | 31 mm | 19 mm | 0 mm | 15 mm | 
O=C1O[C@@H](COC(=O)N2OC3C=CC2C3)CN1c1ccc(N2CCOCC2)c(F)c1 (some centres not stated) | 17 mm |  | 15 mm |  |  | 0 mm |  | 30 mm | 25 mm | 19 mm | 
O=C(NO)OC[C@H]1CN(c2ccc(N3CCSCC3)c(F)c2)C(=O)O1 | 16 mm | 33 mm | 16 mm | 16 mm | 0 mm | 0 mm | 0 mm |  |  |  | 20 mm
O=C1O[C@@H](COC(=O)N2OC3C=CC2CC3)CN1c1ccc(N2CC[S+]([O-])CC2)c(F)c1 (some centres not stated) | 17 mm | 15 mm | 15 mm | 17 mm | 0 mm | 10 mm | 0 mm | 18 mm |  |  | 
CC(C)(C)OC(=O)N1CCN(c2ccc(N3C[C@H](CO)OC3=O)cc2F)CC1 | 23 mm | 34.5 mm | 24 mm | 21 mm | 0 mm | 10 mm | 0 mm |  |  |  | 
O=C1O[C@@H](COC(=O)N2OC3C=CC2CC3)CN1c1ccc(N2CCOCC2)c(F)c1 (some centres not stated) | 19 mm |  | 16 mm |  |  | 0 mm |  | 15 mm | 18 mm | 16 mm | 
O=C(N[C@H]1C=C[C@@H](O)CC1)OC[C@H]1CN(c2ccc(N3CCOCC3)c(F)c2)C(=O)O1 | 13 mm |  | 14 mm |  |  | 0 mm |  | 0 mm | 14 mm | 12 mm | 
CC(=O)OC[C@H]1CN(c2ccc(N3CCOCC3)c(F)c2)C(=O)O1 | 26.5 mm | 38 mm | 26 mm | 24 mm | 0 mm | 17 mm | 0 mm | 43 mm |  |  | 

From ChEMBL document CHEMBL1158519, “Syntheses and antibacterial activity studies of new oxazolidinones from nitroso Diels-Alder chemistry” (2010)
